Rows were chosen to be rich in hits. Some 4.9% of all compounds tested hit in one or more screens of this group.
HSF1 activator = HSF-1 activators, primary screen, NIH3T3-HGL cells, MG132 stress, luminescence, single point | activation, % at 9 µM | AID 504408, 2011 | NIH3T3-HGL HSF-1 luciferase reporter, 8 h; 100% = twice DMSO control signal | 300,000 compounds, 1.7% hits;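 active means mean replicate activation of at least 50% with a set share of replicates each reaching 50%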;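 further: 0% = median of the neutral control wells and 100% = twice that signal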
Hep lipid drop = inhibitors of hepatocyte lipid droplet formation, primary screen, imaging, high-throughput imaging, BODIPY stain | AML12 mouse hepatocytes, oleate lipid droplets | AID 1656, 2009 | 240,000 compounds, 0.4% hits | inhibition, % at 6.5 µM;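 active means lipid droplet intensity inhibited by at least 50%, with more than 500 cells counted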
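Assay system: AML12 mouse liver cells | Compound dosing: One dose, 6.5 µM compound | Read-out basis: Droplet intensity reduction, % inhibition | Measured by: Fluorescence imaging, 20x objective, two fields per well | Schedule: Overnight treatment with compound plus oleate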
HSF1 inh = HSF1 inhibitors in luciferase reporter cells, primary screen, cell-based, NIH3T3, luminescence | NIH3T3-HGL HSE-luciferase, MG132-induced, luminescence 8 h; stronger effect = lower value | activity change, negative = inhibition, % at 7.5 µM (by protocol) | 300,000 compounds, 0.77% hits | AID 2098, 2009;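 active means more than half of replicate wells show activity change below -50%, luminescence cut by over half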;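 further: luciferase reports HSF-1 transcriptional activity via heat shock element; 0% = median of DMSO wells and -100% = zero luminescence signal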
CHT allo act = CHT positive allosteric modulators, primary screen, cell-based, membrane potential dye, choline EC20; B-score at 10 µM; 310,000 compounds, 0.49% hits; High affinity choline transporter 1 (Homo sapiens), Q9GZV3; CHT-expressing cells; stronger effect = higher value; LV-AA mutant CHT in HEK293 cells; AID 488977, 2010;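 active means initial fluorescence not abnormally high and integrated response B-score, plate-corrected, over 3 SD above library mean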
Target sequence (Q9GZV3 whole entry, looked up): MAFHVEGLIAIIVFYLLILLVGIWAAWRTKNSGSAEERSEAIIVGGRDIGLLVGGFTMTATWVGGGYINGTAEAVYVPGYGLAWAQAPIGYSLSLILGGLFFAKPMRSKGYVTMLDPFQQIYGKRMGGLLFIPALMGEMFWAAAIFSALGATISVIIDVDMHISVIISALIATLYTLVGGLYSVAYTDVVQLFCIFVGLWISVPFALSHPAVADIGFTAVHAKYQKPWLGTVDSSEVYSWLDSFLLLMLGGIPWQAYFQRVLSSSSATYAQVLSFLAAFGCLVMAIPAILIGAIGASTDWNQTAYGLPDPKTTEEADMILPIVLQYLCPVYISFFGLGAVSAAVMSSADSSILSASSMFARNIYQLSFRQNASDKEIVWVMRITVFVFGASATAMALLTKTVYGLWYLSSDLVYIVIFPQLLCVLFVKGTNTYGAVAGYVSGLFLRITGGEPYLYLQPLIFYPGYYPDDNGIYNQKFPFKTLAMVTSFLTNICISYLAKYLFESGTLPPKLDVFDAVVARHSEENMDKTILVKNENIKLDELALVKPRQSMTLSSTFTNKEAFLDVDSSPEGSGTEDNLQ
CHT block = inhibitors of human choline transporter CHT | AID 488975, 2010 | CHT-expressing cells, membrane potential dye, choline response; stronger effect = lower value | 310,000 compounds, 0.86% hits | High affinity choline transporter 1 (Homo sapiens), Q9GZV3 | B-score at 10 µM;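 active means B-score over 3 SD under the library average, and starting fluorescence ratio not unusually high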;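 further: choline stimulus applied at its EC90 after an EC20 pre-addition; B-score computed on integrated fluorescence ratio after choline addition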
PHOSPHO1 inh = PubChem AID 1565. recombinant PHOSPHO1, absorbance phosphatase assay. inhibition, % at 13.3 µM. 290,000 compounds, 1.1% hits; in the data active means inhibition above about 60%
* = called active by the depositor; i = inactive; . = no result given.

SMILES	HSF1 activator	Hep lipid drop	HSF1 inh	CHT allo act	CHT block	PHOSPHO1 inh
CCC(CC)C(=O)N1CC(=O)Nc2ccc(F)cc2C1c1ccc(F)cc1 (configuration not stated)	24	-25	0	i	i	15
CCN(CC)c1cccc(OCC(=O)N(C)CCC#N)c1	-10	.	7	i	i	6
O=C(NCCNc1ccc([N+](=O)[O-])cc1)c1cccs1	40	1	10	i	i	-1
Cc1cccc(NC(=O)CN2C(=O)N/C(=C\c3cccn3-c3cccc(C(=O)O)c3)C2=O)c1	-6	3	1	i	i	27
N#CC1CCCc2c1[nH]c1ccc([N+](=O)[O-])cc21 (configuration not stated)	10	-1	-9	i	i	28
Cc1cc(C)n2nc(SC(C)C(=O)NCc3ccco3)nc2n1 (configuration not stated)	-6	.	-7	i	i	64*
CCN(CC)CCNC(=O)CNC(=O)c1nn(-c2ccc(OC)cc2OC)c(=O)c2ccccc12	9	.	7	i	i	10
O=c1[nH]c2c(s1)C=Nc1ccccc1N2	70*	.	34	i	i	46
O=C(O)CC(Cn1[nH]nnc1=S)c1ccccc1 (configuration not stated)	-7	-30	-3	i	i	94*
Cc1ccccc1NC(=O)CSc1nc(Nc2ccccc2)nc(N2CCOCC2)n1	74*	2	33	i	i	26
CCCCn1c(-c2csc3c2CCCC3)n[nH]c1=S	1	-5	-4	i	i	100*
CCOc1ccccc1/C=N/Nc1ccccc1[N+](=O)[O-]	8	.	0	i	i	18
CCOC(=O)Cc1csc(SCn2nnc3ccccc3c2=O)n1	2	-15	-6	i	i	39
C=CCn1c(-c2cc(OC)cc(OC)c2)n[nH]c1=S	7	.	-5	i	i	97*
COc1cccc(NC(=O)CN2C(=O)C(c3ccc(C)cc3)=NC23CCCCCC3)c1	11	-3	3	i	i	2
C/C(=N\NC(=O)c1ccco1)c1ccc(NC(=O)c2ccccc2)cc1	94*	11	47	i	i	36
CC1CCN(C2=C(NS(=O)(=O)c3ccc(Cl)cc3)C(=O)c3ccccc3C2=O)CC1	46	70*	18	i	i	5
CCOC(=O)c1cnc2ccc(Br)cc2c1NCCO	-8	2	-7	i	i	1
CC(C)N(Cc1ccccc1)C(=O)c1ccc2c(c1)OCO2	12	-8	8	i	i	43
COc1ccccc1NC(=O)c1cc(S(=O)(=O)N2CCCC2)cn1C	9	-1	5	i	i	28
COc1ccc(N2CC(C(=O)NCCCN3CCOCC3)CC2=O)cc1 (configuration not stated)	-2	.	-9	i	i	60*
COc1ccc(CCNC(=O)C2CCCN(Cc3nc(-c4ccccc4C)oc3C)C2)cc1OC (configuration not stated)	72*	.	29	i	i	-28
COc1ccc(CN2CCN(S(=O)(=O)c3ccccc3)CC2)cc1Br	-69	-9	-61*	i	i	19
COc1ccc(-c2csc(NC(=O)CSc3nc(SC)ns3)n2)cc1	71*	-4	24	i	i	0
CCn1c(Cn2nnc(-c3ccccc3)n2)nnc1SCC(=O)Nc1cccc(C)c1C	76*	.	49	i	i	-1
SMILES	HSF1 activator	Hep lipid drop	HSF1 inh	CHT allo act	CHT block	PHOSPHO1 inh
COc1ccc(C(C)NC(=O)c2ccc(Br)cc2)cc1OC (configuration not stated)	-7	8	5	i	i	-7
O=C(NCc1cccs1)c1ccc([N+](=O)[O-])cc1Cl	-73	-26	-70*	i	i	4
Cn1c(C(=O)NCCN2CCOCC2)cc2c(=O)n(C)c3ccccc3c21	6	.	-2	i	i	-9
O=C(C#Cc1ccccc1)c1cccc([N+](=O)[O-])c1	101*	-9	61	i	i	7
NC(=O)c1ccsc1NC(=O)c1cccs1	-25	.	-11	i	i	.
COc1cccc(-c2cc(C(=O)N3CCCCCC3)no2)c1	13	-4	7	i	i	-14
CCCc1cc(=O)n2[nH]c(-c3ccc(C)cc3)cc2n1	44	.	23	i	i	-3
COc1cccc(OCc2ccc(Cl)cc2)c1C#N	61*	6	40	i	i	38
O=[N+]([O-])c1ccc(F)cc1OCc1nc(-c2cccs2)no1	66*	3	28	.	.	-118
CCCOCC(O)COc1ccccc1C(=O)N1CCOCC1 (configuration not stated)	-9	.	-6	i	i	31
COc1ccc(-c2nnc(SCc3csc(N)n3)n2C)cc1	.	.	.	i	i	73*
C=CCNC(=S)NNC(=O)c1csc(C)c1CC	11	-8	12	i	i	81*
CCCC(=O)Nc1nnc(S(=O)(=O)N2CCCC2)s1	-1	5	-2	i	i	-21
CC[C@@H](C)[C@H](NC(=O)Cc1c(C)c2cc3c(C)coc3c(C)c2oc1=O)C(=O)O	-9	.	-2	i	i	.
CCOc1ccc(CCNC(=O)CS(=O)(=O)Cc2nc(-c3ccc(OC)cc3)oc2C)cc1	-20	-16	3	i	i	64*
Cc1nc([N+](=O)[O-])c(Sc2nc3ccccc3n2C)n1Cc1ccccc1	79*	20	53	i	i	-26
Nc1nc(CCl)nc(Nc2ccc3ccccc3c2)n1	111*	14	80	.	.	16
CCOc1ccc(N(C(=O)C2CCCO2)C2C=CS(=O)(=O)C2)cc1 (configuration not stated)	-10	-1	-3	i	i	43
COc1cccc(NC(=S)NNC(=O)c2ccccc2OC(F)F)c1	24	.	4	i	i	-39
O=c1[nH]c(CSc2nnc(COc3ccccc3)n2-c2ccccc2)nc2ccccc12	7	-1	-9	i	i	61*
CC[C@H](C)[C@@H](CN[C@H](C)CNC)NCCC(c1ccccc1)c1ccccc1	2	-14	4	i	i	-6
O=C(Nc1ccc2oc(-c3ccccc3)nc2c1)C1CCCO1 (configuration not stated)	73*	2	24	i	i	-10
O=C1CC(c2ccccc2Cl)CC(O)=C1C=Nc1ccccc1 (configuration not stated)	152*	16	119	i	i	-1
